miR122 inh: inhibitors of miR-122 in Huh7 cells; Huh7 miR-122 Renilla luciferase sensor, 48 h; neutral wells = 0, positive control = 100; activation (reporter increase), % at 12.5 µM; 0.3% of 340,000 active;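 active means mean replicate activation score at least 90 and every replicate individually at or above 90; inconclusive means only one of the two criteria met; inactive means neither criterion met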;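 further: higher luciferase means less miR-122 activity so hits act as miR-122 inhibitors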
Rtt109 Vps75: blocks Candida albicans Rtt109/Vps75 acetyltransferase activity | Q5AAJ8 | purified Rtt109/Vps75, ThioGlo CoA-SH fluorescence, 4 h | inhibition, % at 34.9 µM | 0.16% of 330,000 active | AID 540336;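 active means inhibition of at least 50% in every replicate; inconclusive means best replicate reaches 50% inhibition but some replicates fall short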
Target sequence (Q5AAJ8 whole entry, looked up): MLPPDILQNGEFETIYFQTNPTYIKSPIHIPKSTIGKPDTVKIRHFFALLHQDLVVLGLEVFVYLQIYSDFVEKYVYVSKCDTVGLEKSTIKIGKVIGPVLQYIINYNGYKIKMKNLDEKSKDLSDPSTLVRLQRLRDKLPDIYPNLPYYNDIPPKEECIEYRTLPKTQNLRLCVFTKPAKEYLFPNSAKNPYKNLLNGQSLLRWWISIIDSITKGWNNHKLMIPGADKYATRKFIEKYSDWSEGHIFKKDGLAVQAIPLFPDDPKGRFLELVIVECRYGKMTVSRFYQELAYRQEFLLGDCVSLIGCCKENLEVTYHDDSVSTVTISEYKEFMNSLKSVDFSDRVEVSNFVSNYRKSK
HIV Env fusion: HIV envelope-mediated fusion inhibition | HeLa-JRFL Env/CEM21 cell fusion, luciferase | inhibition, % at 12.3 µM | 1.1% of 360,000 active | AID 651610;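 active means mean replicate inhibition score of at least 50 and every replicate individually at or above 50; inconclusive means only one of the two criteria met; inactive means mean below 50 and not all replicates reaching 50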;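 further: 0% = plate neutral controls and 100% = maraviroc near 300 nM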
Cneo AK release: Cryptococcus neoformans lysis via adenylate kinase release; C. neoformans lysis, adenylate kinase release luminescence, 4 h; normalised: neutral wells 0, clomiphene wells 100; AID 651654; 0.2% of 360,000 active; lysis activity, % at 15 µM;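 active means mean lysis activity across replicates of at least 80%, whatever share of replicates individually reach that level; inactive means mean lysis activity below 80%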
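Material: C. neoformans cells; Schedule: 4 h static compound exposure, 37 °C, read 1 h post-reagent; Measured by: adenylate kinase release luminescence; Read-out: signal increase indicating cell lysis; Controls: Clomiphene as positive lysis control.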
dFosB activator: enhances mouse delta FosB homodimer DNA binding; P13346; purified delta FosB, TAMRA-CDK5 oligo fluorescence polarization; percent of positive-control signal above neutral wells; activation, % at 25 µM; 0.99% of 340,000 active; AID 493131;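 active means mean activation above about 17%, with every replicate also reaching it, limit read from the data, passing the limit was not always enough; inconclusive means only one of the two conditions met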
Target sequence (P13346 whole entry, looked up): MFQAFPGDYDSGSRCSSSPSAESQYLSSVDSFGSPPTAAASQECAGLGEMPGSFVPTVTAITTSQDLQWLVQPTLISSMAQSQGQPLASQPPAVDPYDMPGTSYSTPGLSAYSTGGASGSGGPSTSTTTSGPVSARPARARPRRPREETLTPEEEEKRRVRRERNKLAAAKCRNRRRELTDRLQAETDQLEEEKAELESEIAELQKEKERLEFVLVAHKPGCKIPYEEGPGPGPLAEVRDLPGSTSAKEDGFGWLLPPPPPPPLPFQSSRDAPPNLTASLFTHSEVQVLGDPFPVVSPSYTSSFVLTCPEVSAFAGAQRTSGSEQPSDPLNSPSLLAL
GSIS activator: primary screen for activators of insulin secretion dependent on glucose, INS-1E cells, GLuc reporter luminescence. INS-1E GLuc reporter insulin secretion, 2-3 h. activation, % at 16.6 µM. 0.61% of 370,000 active;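 active means lowest replicate activation of at least 40%, so every replicate reaches that level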;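 further: 0% = median of neutral control wells and 100% = median of IBMX positive control wells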
An asterisk follows results filed as active; u = inconclusive; x = not tested or not shown; ! = not confirmed by another sample; [ ] = dose if it differs, or a comment. A selection: hits, their analogues and other compounds. The true share with any hit is near 2.4%.

SMILES	miR122 inh	Rtt109 Vps75	HIV Env fusion	Cneo AK release	dFosB activator	GSIS activator
COCCCNC(=S)Nc1cc2oc3ccccc3c2cc1OC	11.7	4.1	67.6*	74.1	-9.5	-5.7
Cc1ccc(OCC(=O)N2CCN(c3nnc(-c4ccccc4)c4ccccc34)CC2)cc1	30.3	-4.8	43.0	6.7	-17.2	x
COc1ccc(CCC(C)NCCc2ccc(Cl)cc2Cl)cc1 (configuration not stated)	7.8	5.0	55.4*	6.7	-6.3	-9.6
C[C@@H]1CN([C@@H](C)CO)S(=O)(=O)c2ccc(C#CC3CCCC3)cc2O[C@@H]1CN(C)C(=O)c1cccc(F)c1	-8.0[16.7 µM]	x	25.6[16.7 µM]	x	x	-10.7
Cc1cccc(C)c1NC(=O)CCCSc1nnc(-c2ccc(Cl)cc2)n1-c1ccccc1	x	5.5	78.8*	x	-6.7	5.8
CN1c2ccc(Br)cc2[C@@H]2[C@@H](CCN2C(=O)Nc2ccccc2F)[C@@H]1CO	1.2[16.7 µM]	x	x	-25.3	x	-5.3
O=C(N/N=C/c1ccc(Cl)cc1)c1ccc2c(c1)OCO2	18.0	10.7	-59.6	0.9	8.0	5.1
O=C(O)CCC(=O)N1CCN(c2nc(-c3ccccc3)c3ccccc3n2)CC1	0.3	0.5	-8.7	1.1	7.4	13.7
CN(C)C(=O)C[C@H]1CC[C@@H]2[C@H](COC[C@H](O)CN2C(=O)C2CC2)O1	-0.8[16.7 µM]	x	x	2.5	x	1.3
COc1ccc2nc(NC(=O)C3CCCN(S(=O)(=O)c4cccc5nonc45)C3)sc2c1 (configuration not stated)	3.0	6.1	x	0.2	4.8	x
N#C/C(=C/c1cn(-c2ccccc2)nc1-c1cccc(OCc2ccccc2)c1)C(=O)NCCCn1ccnc1	-1.1	-3.4	26.1	-1.0	31.3*	13.8
C[C@H]1CN([C@@H](C)CO)C(=O)c2cc(C#Cc3ccccn3)cnc2O[C@@H]1CN(C)CC1CCCC1	7.8[16.7 µM]	x	x	x	x	x
CC(C)Sc1nc(SCC(=O)O)c2c3c(sc2n1)COC(C)(C)C3	-2.5	1.9	-12.4	0.8	-3.2	55.1*
COCC(=O)N(C)C[C@@H]1Oc2cc(-c3ccc(C#N)cc3)ccc2S(=O)(=O)N([C@H](C)CO)C[C@@H]1C	-20.9[16.7 µM]	x	-3.7[16.7 µM]	-0.8	x	13.4
N#Cc1ccc(-c2ccc3c(c2)[C@H]2[C@H](CCN2C(=O)Cc2ccccc2)[C@H](CO)N3)cc1	-12.2[16.7 µM]	x	x	1.5	x	8.9
CCOC(=O)c1sc(N)nc1C(C)C	1.7	-1.0	x	-0.7	4.2	x
Cc1nc2c(o1)C(=O)c1ccccc1C2=Nc1ccccc1	x	-0.5	79.3*	x	-4.8	14.3
CO[C@@H]1CN(C)C(=O)c2ccc(NS(=O)(=O)CC(F)(F)F)cc2OC[C@@H](C)N(C(=O)c2ccc3c(c2)OCO3)C[C@@H]1C	x	x	64.5*[16.7 µM]	x	x	-5.2
C[C@H](C(=O)N(C)C[C@H]1OCc2ccccc2-c2ccccc2C(=O)N([C@@H](C)CO)C[C@H]1C)c1ccccc1	x	x	21.5[16.7 µM]	-1.6	x	1.2
CCOC(=O)C(=Cc1cc(=O)c(OC)co1)C(=O)OCC	x	77.8*	-246.3	x	-9.1	-6.6
O=C1N[C@@H](Cc2ccccc2)COCc2cnnn2CC[C@@H]1Cc1cccc(F)c1	x	x	x	x	x	14.4
C=CCNC(=O)C1CC(=O)N(c2ccc(OCC(=O)Nc3cccc(OC)c3)cc2)C1 (configuration not stated)	-7.7	-5.0	x	0.7	-3.8	x
CC1CCCC=CC2CC(OC(=O)CN(C)C)CC2C(O)C=CC(=O)O1 (configuration not stated)	-1.5	-0.6	62.4*	x	-0.3	x
Cc1c(Cl)cccc1NC(CC(=O)c1ccccc1)C(=O)O (configuration not stated)	-9.1	70.0*	-18.9	x	4.7	17.8
OC(c1cc(Cl)cc(Cl)c1)c1ncc(-c2ccccc2F)[nH]1 (configuration not stated)	150.4*	x	-6.7	-4.0	x	-16.9
SMILES	miR122 inh	Rtt109 Vps75	HIV Env fusion	Cneo AK release	dFosB activator	GSIS activator
CC(=O)N1[C@@H]2Cn3c(ccc(C4=CCCCC4)c3=O)[C@H]1[C@@H](C(=O)NC1CCCC1)[C@@H]2CO	-2.2[16.7 µM]	x	x	1.4	x	5.5
C[C@H](CO)N1C[C@H](C)[C@H](CN(C)C(=O)C2CCC2)Oc2cc(-c3cncnc3)ccc2S1(=O)=O	-5.5[16.7 µM]	x	11.1[16.7 µM]	1.8	x	25.0
CCC(=O)N(C)C[C@@H]1Oc2cc(C#CC3CC3)ccc2S(=O)(=O)N([C@@H](C)CO)C[C@@H]1C	5.6[16.7 µM]	x	15.6[16.7 µM]	2.2	x	-1.9
Cc1ccccc1CS(=O)(=O)c1nnc([C@H](Cc2ccccc2)NC(=O)OC(C)(C)C)o1	-6.2	5.5	x	-1.3	9.4	45.0*
COc1cc(CN2C[C@@H]3N[C@H](C2)C3c2ccc(/C=C/c3ccccc3)cc2)cc(OC)c1 (some centres not stated)	x	x	x	x	x	83.7*!
COCCNC(=O)C[C@@H]1CC[C@H]2[C@@H](COc3ccc(NC(C)=O)cc3C(=O)N2C)O1	183.3*[16.7 µM]	x	-16.2[16.7 µM]	-5.2	x	4.7
Cc1cccc(-c2ccc([C@H]3[C@H](CO)N4CCCCN(C(=O)c5ccc6c(c5)OCO6)C[C@@H]34)cc2)c1	46.3[16.7 µM]	x	x	91.0*	x	-21.3
COc1cccc(CNC(=O)N[C@@H](CC(C)C)C(=O)O)c1	-5.5	5.3	x	0.8	-1.3	50.3*
Clc1nc(Oc2ccccc2)nc(-c2cn(-c3ccccc3)c3ccccc23)n1	x	5.8	13.5	x	-6.7	-42.0
COCC(=O)Nc1ccc2c(c1)C(=O)N(C)C[C@@H](OC)[C@@H](C)CN(C)[C@H](C)CO2	x	x	59.7*[16.7 µM]	1.8	x	2.4
N#C[C@@H]1[C@H](c2ccc(C#CC3CCCC3)cc2)[C@@H](CO)N1C(=O)Nc1ccc(F)cc1	x	x	-26.9[16.7 µM]	3.5	x	-39.9
Cc1ccc(NC(=O)c2ncn(CCCN(CCCn3cnc(C(=O)Nc4ccc(C)c(C)c4)n3)Cc3ccc4[nH]ccc4c3)n2)cc1C	0.5	-4.6	36.8	0.0	77.0*	-19.1
CCCNC(=O)C[C@H]1C[C@H]2c3cc(NC(=O)CN(C)C)ccc3O[C@H]2[C@@H](CO)O1	6.5[16.7 µM]	x	79.5*[16.7 µM]	6.4	x	0.8
Cc1ccc(O)c(C2=NOC(O)(C(F)(F)F)C2)c1 (configuration not stated)	-7.2	13.5	x	1.5	-2.2	52.1*
OCCNC(=S)NCCc1ccccc1	x	-2.7	5.0	x	3.4	-3.1
COc1ccc2nc(C(C)O)[nH]c2c1 (configuration not stated)	-6.3	x	-90.6	0.2	-1.4	x
COc1ccc(S(=O)(=O)N(C)C[C@H]2Oc3cc(C#CC4CC4)ccc3S(=O)(=O)N([C@@H](C)CO)C[C@H]2C)cc1	65.6[16.7 µM]	x	13.7[16.7 µM]	56.7	x	8.3
CCOc1ccc(-c2nc(CSc3nnc(N)s3)cs2)cc1	-3.5	-2.4	x	-2.6	3.2	x
COc1ccc(S(=O)(=O)Nc2ccc3c(c2)C(=O)N([C@@H](C)CO)C[C@H](C)[C@H](CN(C)C(=O)c2ccccc2)OCCCC[C@H](C)O3)cc1	-4.4[16.7 µM]	x	-22.0[16.7 µM]	-1.7	x	-33.2
C=CCN=C1CCCc2c1[nH]c1ccc(C)cc21	-0.8	-11.5	62.2*	2.9	0.9	14.9
C[C@H](c1ccccc1)N1C[C@@H](COCc2ccccc2)Oc2cccc(N3CCCCC3)c2S1(=O)=O	x	x	58.6*	x	x	-31.3
